From ChEMBL document CHEMBL1151814, “Ambuic acid and torreyanic acid derivatives from the endolichenic fungus Pestalotiopsis sp” (J Nat Prod, 2009) come the findings set out here.

The source made the active and inactive calls. The calls are words filed in the database; no cut-off is given here.

Assay type in all cases: functional, organism-based
The subject of one assay is Aspergillus fumigatus. As to the kind of experiment: Antifungal activity against Aspergillus fumigatus ATCC 10894 after 48 hrs by NCCLS method. Summed up:
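Mould grown on potato dextrose agar; inoculum from broth culture at 28 °C for 48 h, final 10^4 mycelial fragments/mL in PDB. Compounds serially diluted from 10 mg/mL DMSO stock, triplicate wells per NCCLS. Absorbance at 595 nm after incubation; IC50 from inhibition rate plotted versus concentration. Fluconazole positive control.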

The next assay concerns Geotrichum candidum. As to the kind of experiment: Antifungal activity against Geotrichum candidum AS2.498 after 48 hrs by NCCLS method. Particulars: AS2.498, 48 h. Summed up:
(§1)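 Yeasts grown on Sabouraud dextrose agar; inoculum from broth culture at 28 °C for 48 h, final suspension 10^5 cells/mL in SDB. Serial dilutions from 10 mg/mL DMSO stock in triplicate per NCCLS. A595 read after incubation; IC50 derived from inhibition rate versus concentration plot. Fluconazole served as positive control.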

For a further assay, the system named is Streptococcus pneumoniae. As to the kind of experiment: Antibacterial activity against Streptococcus pneumoniae CGMCC 1.1692 after 24 hrs by NCCLS method. Conditions: CGMCC 1.1692, 24 h. Put shortly: (§2)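 Bacteria grown on Mueller-Hinton agar; inoculum from broth culture at 37 °C for 24 h, final suspension 10^6 cells/mL in MHB. Serial dilutions from 10 mg/mL DMSO stock, tested in triplicate per NCCLS recommendations. Absorbance read at 595 nm after incubation. Inhibition rate plotted against concentration to give IC50. Controls were antimicrobial peptide AMP and streptomycin.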

A further assay relates to Staphylococcus aureus. Briefly: Antibacterial activity against Staphylococcus aureus ATCC 6538 after 24 hrs by NCCLS method. Conditions: ATCC 6538, 24 h. Summed up: as §2
Another assay relates to Candida albicans. As to the kind of experiment: Antifungal activity against Candida albicans ATCC 10231 after 48 hrs by NCCLS method. Particulars: ATCC 10231, 48 h. Put shortly:
as §1

In the next assay the test system is Escherichia coli. Briefly: Antibacterial activity against Escherichia coli CGMCC 1.2340 after 24 hrs by NCCLS method. Conditions: CGMCC 1.2340, 24 h. Put shortly: as §2

Regarding `CCC(=O)CC/C=C/C1=C(CO)[C@@H](O)[C@H]2O[C@@]2(C/C=C(\C)C(=O)O)C1=O`, the result with Aspergillus fumigatus was inactive. Further, the IC50 with Geotrichum candidum, in the assay with Streptococcus pneumoniae, in the assay with Staphylococcus aureus, in the assay on Candida albicans and in the assay on Escherichia coli was more than 50 µM in each case.
Consider `CCCCCCCC1=C(CO)[C@@H](O)[C@H]2O[C@@]2(C/C=C(\C)C(=O)O)C1=O`, for which the result with Aspergillus fumigatus was inactive. Besides, the IC50 in the assay on Geotrichum candidum, in the assay on Streptococcus pneumoniae, in the assay with Staphylococcus aureus, in the assay on Candida albicans and in the assay on Escherichia coli was more than 50 µM in each case.
As to `CCCCC/C=C/C1=C(CO)[C@H](O)[C@H]2O[C@@]2(C/C=C(\C)C(=O)O)C1=O` [AMBUIC ACID], in the assay with Aspergillus fumigatus, the outcome was inactive. Also, in the assay with Staphylococcus aureus, the IC50 was found to be 43.9 µM.
`CCC/C=C/C=C/C1=C(CO)[C@@H](O)[C@H]2O[C@@]2(C/C=C(\C)C(=O)O)C1=O`: the result in the assay on Aspergillus fumigatus was inactive. For the same compound, the IC50 in the assay on Geotrichum candidum, in the assay with Streptococcus pneumoniae, with Staphylococcus aureus, with Candida albicans and in the assay with Escherichia coli was more than 50 µM throughout.
Regarding `CCCCCC1O[C@H]2C3=C(C(=O)[C@@]4(C/C=C(\C)C(=O)O)OC4[C@H]3O)C1C1C(CCCCC)OC=C3C(=O)C4O[C@]4(C/C=C(\C)C(=O)O)C(=O)C312` (stereo not given in full), the outcome in the assay with Aspergillus fumigatus was inactive. Further, the IC50 in the assay with Geotrichum candidum, in the assay on Streptococcus pneumoniae, with Staphylococcus aureus, in the assay on Candida albicans and with Escherichia coli was more than 50 µM each time.
As to `CCCCC/C=C/C1=C(CO)C(=O)C[C@](O)(C/C=C(\C)C(=O)O)[C@H]1O`, in the assay with Aspergillus fumigatus, the outcome was inactive. Moreover, the IC50 in the assay on Geotrichum candidum, in the assay on Streptococcus pneumoniae, in the assay on Staphylococcus aureus, with Candida albicans and with Escherichia coli was more than 50 µM in each case.
Take `CCCCC/C=C/C1=C(COC(C)=O)[C@@H](O)[C@H]2O[C@@]2(C/C=C(\C)C(=O)O)C1=O`: the outcome in the assay on Aspergillus fumigatus was inactive. Besides, the IC50 with Staphylococcus aureus amounted to 27.8 µM.
In the case of `CCCCC/C=C/C1=C2COC(C)(C)O[C@H]2[C@H]2O[C@@]2(C/C=C(\C)C(=O)O)C1=O`, the outcome with Aspergillus fumigatus was inactive. In addition, the IC50 in the assay with Geotrichum candidum, with Streptococcus pneumoniae, in the assay on Staphylococcus aureus, in the assay on Candida albicans and with Escherichia coli was more than 50 µM each time.
